The nature of series [1]: Haemolytic activity in human erythrocytes assessed as induction of hemolysis incubated for 1 hr. The format is cell-based, Erythrocyte. The method in brief: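 Human erythrocytes from fresh heparinized blood were suspended at 5 vol% in PBS (pH 7.4), mixed 3:1 with serially diluted compound, and incubated 1 h at 37°C. Controls were no compound and 1 vol% Triton X-100. After centrifugation, supernatant A540 gave % haemolysis relative to the Triton control. HC50 is the mean ± SEM of at least two independent experiments, each run in triplicate.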

A short description of series [2]: Selectivity index, ratio of HC50 for haemolytic activity in human erythrocytes to IC50 for antimalarial activity against Plasmodium falciparum 3D7 cultured in human O+ erythrocytes. The format is toxicity, cell-based. The conditions noted are these: read-out: Selectivity Index.
The subject of series [3] is Plasmodium falciparum. Kind of series: Antimalarial activity against Plasmodium falciparum 3D7 cultured in human O+ erythrocytes assessed as reduction in parasite growth incubated for 48 hrs by SYBR green I based fluorescence assay. It is filed as functional, organism-based. The note with it: 3D7, 48 h. The method in brief: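 Sorbitol-synchronized ring-stage cultures (2% haematocrit, 1% parasitaemia) were exposed to serial dilutions in complete RPMI, top concentration 10 µM, for 48 h. Chloroquine served as positive control and no compound as negative control. Lysis buffer with SYBR Green I (Tris pH 7.5, EDTA, saponin, Triton X-100) was added for 1 h in the dark at 37°C. Fluorescence was read at ex 485/em 530 nm, and IC50 came from sigmoidal curves, checked against Giemsa smears.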

Series [4] concerns Plasmodium falciparum. Kind of series: Antimalarial activity against […] Plasmodium falciparum RKL9 cultured in human O+ erythrocytes assessed as reduction in parasite growth incubated for 48 hrs by SYBR green I based fluorescence assay. It is filed as functional, organism-based. The note with it: RKL9, 48 h. The method, boiled down:
(§1)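 Sorbitol-synchronized ring-stage cultures (2% haematocrit, 1% parasitaemia) exposed for 48 h to serial dilutions in complete RPMI, top concentration 10µM. CQ was the positive control and drug-free wells the negative control. Growth was read by SYBR Green I lysis buffer, 1 h at 37°C in the dark, fluorescence ex 485/em 530 nm. IC50 came from sigmoidal curve fits, checked by Giemsa smears.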

Series [5] can be described thus: Toxicity in Balb/c mouse at 5.5 to 175 mg/kg, iv for 14 days. It is filed as organism-based. The conditions noted are these: in vivo. The method in brief:
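Female Balb/c mice, 6-8 weeks old, dosed intravenously in PBS at 175, 55, 17.5 and 5.5 mg/kg. Adverse effects were observed directly for 4 h and mortality for 14 days. LD50 was calculated from survival with the Spearman-Karber equation.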

The subject of series [6] is Mus musculus. Kind of series: Toxicity in Balb/c mouse assessed as effect on AST level level at 20 mg/kg, iv. The format is organism-based. The conditions noted are these: in vivo.
In series [7] the test system is Mus musculus. Kind of series: Toxicity in Balb/c mouse assessed as effect on blood electrochemical balance by measuring potassium level at 20 mg/kg, iv. It is filed as organism-based. The note with it: in vivo.
The test system of series [8] is Mus musculus. Kind of series: Toxicity in Balb/c mouse assessed as effect on blood electrochemical balance by measuring sodium level at 20 mg/kg, iv. The format is organism-based. The conditions noted are these: in vivo.
The subject of series [9] is Mus musculus. Kind of series: Toxicity in Plasmodium berghei ANKA infected in Swiss-Harlan mouse model of cerebral malaria assessed as induction of prolonged malaise at 30 mg/kg, ip for 4 days dosed 2 hrs post infection and measured 5 days post infection by Giemsa staining based Peter's 4 day test. It is filed as organism-based. The conditions noted are these: in vivo, 120 h.

Series [10] relates to Plasmodium berghei. Kind of series: Antimalarial activity against Plasmodium berghei ANKA infected in Swiss-Harlan mouse model of cerebral malaria assessed as reduction in parasitemia at 20 mg/kg, ip for 4 days dosed 2 hrs post infection and measured 5 days post infection by Giemsa staining based Peter's 4 day test. The format is functional. On the set-up: scale not given: the % may be the effect or the level left. The method in brief:
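Female Swiss mice (6-8 weeks) were infected IP with 10⁷ P. berghei ANKA-parasitized RBCs. Two hours later, groups (n=4) received 20 mg/kg IP or PBS control, repeated every 24 h for four days. Parasitemia was read on day 5 from Giemsa-stained tail-blood smears, and survival was followed until death.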

The subject of series [11] is Mus musculus. Kind of series: Toxicity in Balb/c mouse assessed as effect on creatinine level level at 17.5 mg/kg, iv. The conditions noted are these: in vivo.
In series [12] the test system is Plasmodium falciparum. Kind of series: Antimalarial activity against […] Plasmodium falciparum MRC2 cultured in human O+ erythrocytes assessed as reduction in parasite growth incubated for 48 hrs by SYBR green I based fluorescence assay. It is filed as functional, organism-based. The note with it: MRC2, 48 h. The method, boiled down: as §1
In series [13] the test system is Mus musculus. Kind of series: Toxicity in Plasmodium berghei ANKA infected in Swiss-Harlan mouse model of cerebral malaria assessed as induction of mouse death at 30 mg/kg, ip for 4 days dosed 2 hrs post infection and measured 5 days post infection by Giemsa staining based Peter's 4 day test. The conditions noted are these: in vivo, 120 h. It is filed as organism-based.

Series [14] has as its system Mus musculus. Kind of series: Toxicity in Balb/c mouse assessed as effect on blood electrochemical balance by measuring chloride level at 20 mg/kg, iv. It is filed as organism-based. The conditions noted are these: in vivo.
The test system of series [15] is Mus musculus. Kind of series: Toxicity in Balb/c mouse assessed as effect on ALT level level at 20 mg/kg, iv. The format is organism-based. The conditions noted are these: in vivo.
Series [16] deals with Mus musculus. Kind of series: Toxicity in Balb/c mouse assessed as effect on urea nitrogen level level at 20 mg/kg, iv. The format is organism-based. The conditions noted are these: in vivo.
In series [17] the test system is Plasmodium berghei. Kind of series: Antimalarial activity against Plasmodium berghei ANKA infected in Swiss-Harlan mouse model of cerebral malaria assessed as time duration for complete mouse mortality at 20 mg/kg, ip for 4 days dosed 2 hrs post infection and measured 5 days post infection by Giemsa staining based Peter's 4 day test (reference value: =<7 days). The format is functional. The method, boiled down:
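Female Swiss mice, 6-8 weeks old, infected IP with 10⁷ P. berghei ANKA parasitized RBCs. Starting 2 h post-infection, 20 mg/kg IP (PBS vehicle; PBS-only controls) every 24 h for four days, n=4. Day-5 parasitemia read from Giemsa-stained tail-blood smears; survival followed until death.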

Results on 4 molecules are retold here after ChEMBL document CHEMBL4138068, “Aryl-alkyl-lysines: small molecular membrane-active antiplasmodial agents” (Medchemcomm, 2017).

The term HC50 denotes the concentration that lyses half of the red blood cells. A word on the IC50: it is the point on the concentration scale where inhibition reaches its midpoint. A word on the LD50: it is the dose at which mortality reaches 50%.

Turning to `CCCCCCCCN(Cc1ccccc1)C(=O)C(CCCCNC(=O)OC(C)(C)C)NC(=O)OC(C)(C)C` (stereo not given), the HC50 at 1 h in [1] was found to be 564 µM. Besides, in series [2], the selectivity ratio came to 141. For the same molecule, in series [3], the half-inhibitory concentration (IC50) is 4000 nM.

Take `CCCCCCN(Cc1cccc2ccccc12)C(=O)C(CCCCNC(=O)OC(C)(C)C)NC(=O)OC(C)(C)C.O=C(O)C(F)(F)F.O=C(O)C(F)(F)F` (stereo not given): the IC50 worked out at 1400 nM in series [4], 1000 nM in series [3] and 5 µM in [12]. Further, the HC50 at 1 h in series [1] amounted to 850 µM. In series [2], the selectivity ratio turned out to be 850. The LD50 at 336 h in [5] was found to be 98 mg/kg. Besides, the Activity result in series [6] was “Non-Toxic”; in series [7] it was “Non-Toxic”; in series [8] it was “Non-Toxic”; in series [9] it was “Toxic”; in series [10], 60%; in series [11], “Non-Toxic”. Also, the Activity result in series [13] was “Toxic”; in series [14] it was “Non-Toxic”; in [15], “Non-Toxic”; in series [16] it was “Non-Toxic”. Further, the Time in [17] is 12 days.

In the case of `CCCCCCN(Cc1ccccc1)C(=O)C(CCCCNC(=O)OC(C)(C)C)NC(=O)OC(C)(C)C` (stereo not given), the HC50 at 1 h in series [1] was > 1000 µM. For the same molecule, the concentration for half-maximal inhibition (IC50) in series [3] was > 5000 nM.

For the molecule `CCCCCCCCN(Cc1cccc2ccccc12)C(=O)C(CCCCNC(=O)OC(C)(C)C)NC(=O)OC(C)(C)C` (stereo not given), the HC50 at 1 h in [1] amounted to 96 µM. For the same molecule, in series [2], the selectivity ratio was 32. For the same molecule, in [3], the IC50 is 3000 nM.
